Activity calls are given as the source filed them. No cut-off for these calls is given here.

These results are taken from ChEMBL document CHEMBL2176867, “Design, synthesis, and biological evaluation of novel deguelin-based heat shock protein 90 (HSP90) inhibitors targeting proliferation and angiogenesis” (J Med Chem, 2012).

The nature of series [1]: Cytotoxicity against human H1299 cells after 3 days by MTS assay. The format is functional, cell-based. Conditions: NCI-H1299, 72 h. In a few lines:
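H1299 NSCLC cells seeded at 5 × 10³ cells/well, treated next day with graded concentrations (0.1% DMSO as dilution control); proliferation read by MTS after 3 days; at least three replicate wells; IC50 taken as mean of triplicate experiments.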
A general note: Tetrazolium assays rely on reduction of a dye to a coloured formazan, in cell work by metabolically active cells.

The species entered for series [2] is Danio rerio. The experiment in a line: Antiangiogenic activity in transgenic zebrafish at 50 nM up to 72 hrs. The format is functional, organism-based. A digest of the protocol: (§1)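 Tg(fli:EGFP)^y1 embryos, treated with 1-phenyl-2-thiourea at 12 hpf to block pigmentation, placed in Danieau's solution ± test agents (50, 250, 1250 nM) at 24 hpf; solution washed out at 48 hpf; subintestinal vessels imaged in 72 hpf larvae against DMSO control.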

For series [3], the species on record is Danio rerio. In words: Toxicity in transgenic zebrafish embryos assessed as effect on viability after 24 hrs. The format is organism-based. Conditions: in vivo. In a few lines:
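Tg(fli:EGFP)y1 zebrafish embryos, with pigment suppressed by 1-phenyl-2-thiourea from 12 hpf, were placed at 24 hpf in Danieau's solution with or without compound (50 nM to 1.25 μM). The solution was washed out at 48 hpf, and embryos were examined for viability and gross morphological abnormalities, with DMSO as the control.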

Series [4] is filed under the species Danio rerio. The experiment in a line: Toxicity in transgenic zebrafish embryos assessed as developmental deffect at 50 nM to 10 uM after 24 hrs. The format is organism-based. Conditions: in vivo, 0.05 µM. A digest of the protocol: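 Tg(fli:EGFP)y1 zebrafish embryos were exposed dose-dependently from 50% epiboly (5.3 hpf) across 50 nM to 10 μM, then scored for developmental defects. Pigmentation was blocked with 1-phenyl-2-thiourea at 12 hpf, and compounds were given in Danieau's solution, with DMSO as the negative control.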

The species entered for series [5] is Danio rerio. In words: Antiangiogenic activity in transgenic zebrafish at 0.05 to 1.25 uM up to 72 hrs. The format is functional, organism-based. A digest of the protocol:
as §1

Series [6] addresses Heat shock protein HSP 90-beta (Homo sapiens) (UniProt P08238). The experiment in a line: Inhibition of HSP90 in human H1299 cells assessed as reduction of HIF1alpha level treated for 72 hrs followed by incubated for 12 hrs under hypoxia condition by Western blot analysis. The format is cell-based. A digest of the protocol: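 H1299 cells left untreated or exposed to test agents at each concentration for 72 h, then held under hypoxia (1% O₂) for 12 h; lysates immunoblotted with monoclonal anti-HIF-1α antibody.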

The target is the same in series [7]. The experiment in a line: Inhibition of HSP90 binding to HIF1alpha in human H1299 cells at 12.5 uM after 30 mins by immunoprecipitation and immunoblotting analysis in presence of ATP. The format is cell-based. Conditions: 1.25 uM, in the assay text read “1.25 uM” for “12.5 uM”. In a few lines:
(§2)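 Cell-free format: lysates of H1299 cells pretreated with 100 μM CoCl₂ for 5 h, incubated with compound at 1.25 μM, with or without 20 mM ATP, 30 min at 37 °C. HIF-1α immunoprecipitated (antibody overnight, 4 °C; protein G-agarose 2 h, 4 °C), resolved on 6% SDS-PAGE, blotted for HSP90.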
A general note: A western blot detects proteins with antibodies after separation by electrophoresis.

The species entered for series [8] is Danio rerio. In words: Toxicity in transgenic zebrafish embryos assessed as effect on growth at 50 nM to 1.25 uM after 74 hrs. The format is organism-based. The settings on record: in vivo, 0.05 µM. A digest of the protocol: (§3)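 Zebrafish embryos exposed from 24 hpf to 50 nM–1.25 μM in Danieau's solution (pigmentation blocked with 1-phenyl-2-thiourea at 12 hpf); solution washed out at 48 hpf, then scored for viability and gross morphological abnormalities.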

For series [9], the species on record is Danio rerio. In words: Toxicity in transgenic zebrafish embryos assessed as developmental deffect at 10 uM after 24 hrs. The settings on record: in vivo. The format is organism-based.
Series [10] is filed under the species Danio rerio. The experiment in a line: Toxicity in transgenic zebrafish embryos assessed as effect on viability at 50 nM to 1.25 uM after 74 hrs. The format is organism-based. Conditions: in vivo, 0.05 µM. In a few lines: as §3
The species entered for series [11] is Danio rerio. In words: Toxicity in transgenic zebrafish embryos assessed as developmental deffect at 50 nM to 1.25 uM after 24 hrs. The format is organism-based. The settings on record: in vivo, 0.05 µM. A digest of the protocol:
as §3

Series [12] deals with Heat shock protein HSP 90-beta (Homo sapiens) (UniProt P08238). In words: Inhibition of HSP90 binding to HIF1alpha in human H1299 cells at 12.5 uM after 30 mins by immunoprecipitation and immunoblotting analysis. The format is cell-based. Conditions: 1.25 uM, in the assay text read “1.25 uM” for “12.5 uM”. A digest of the protocol: as §2
For series [13], the species on record is Danio rerio. The experiment in a line: Antiangiogenic activity in transgenic zebrafish embryos.
The species named for series [14] is Danio rerio. The experiment in a line: Antiangiogenic activity in transgenic zebrafish assessed as depletion of subintestinal veins after 72 hrs. The format is functional, organism-based. In a few lines:
as §1

Series [15] is filed under the species Danio rerio. In words: Antiangiogenic activity in transgenic zebrafish assessed as depletion of subintestinal veins at 50 nM to 1250 nM after 72 hrs. The format is functional, organism-based. In a few lines:
as §1

Heat shock protein HSP 90-beta (Homo sapiens), sequence (P08238 whole entry): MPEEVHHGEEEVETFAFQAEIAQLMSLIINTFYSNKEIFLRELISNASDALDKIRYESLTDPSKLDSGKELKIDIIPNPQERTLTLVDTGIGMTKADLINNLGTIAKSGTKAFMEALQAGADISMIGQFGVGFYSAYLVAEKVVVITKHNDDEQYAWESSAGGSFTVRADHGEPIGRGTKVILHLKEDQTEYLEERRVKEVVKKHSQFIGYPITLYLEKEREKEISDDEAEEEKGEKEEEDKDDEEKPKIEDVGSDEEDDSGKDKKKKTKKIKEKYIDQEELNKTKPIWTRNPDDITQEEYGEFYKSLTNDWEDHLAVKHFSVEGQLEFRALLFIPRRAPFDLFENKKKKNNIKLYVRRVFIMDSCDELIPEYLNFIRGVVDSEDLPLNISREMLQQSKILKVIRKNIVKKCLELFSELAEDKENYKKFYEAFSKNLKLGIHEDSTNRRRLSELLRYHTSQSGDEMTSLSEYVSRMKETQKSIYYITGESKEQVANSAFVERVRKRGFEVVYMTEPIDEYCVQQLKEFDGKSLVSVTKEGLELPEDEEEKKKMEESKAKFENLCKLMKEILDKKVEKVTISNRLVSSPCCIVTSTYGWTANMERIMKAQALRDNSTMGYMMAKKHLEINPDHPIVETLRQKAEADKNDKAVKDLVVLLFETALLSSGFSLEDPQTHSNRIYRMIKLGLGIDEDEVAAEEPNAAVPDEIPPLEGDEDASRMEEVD

As for `COc1cc2c(cc1OC)[C@@H]1C(=O)c3ccc(OC)c(CC=C(C)C)c3O[C@@H]1CO2` [ROTENONIC ACID, METHYL ETHER], the IC50 – broadly, the point on the concentration scale where inhibition reaches its midpoint – in series [1] was found to be 5.2 µM. Same read-out and setting: the figure for `COc1cc2c(cc1OC)-c1c(oc3c4c(ccc3c1=O)OC(C)(C)C=C4)CO2` [DEHYDRODEGUELIN] is over 500 µM. In the case of `COc1cc2c(cc1OC)[C@@H]1Cc3ccc4c(c3O[C@@H]1CO2)C=CC(C)(C)O4`, half-maximal inhibition in series [1] (IC50) was put at 4.2 µM. As to `COc1ccc(C2COc3c(ccc4c3C=CC(C)(C)O4)C2=O)cc1OC` (racemic), the IC50 in [1] is 4.5 µM. Same read-out and setting: then `COc1ccc(C(C)C(=O)c2ccc3c(c2OC)C=CC(C)(C)O3)cc1OC` (racemic), with 0.73 µM.

Consider `COc1cc2c(cc1OC)[C@@H]1C(=O)c3ccc4c(c3O[C@@H]1CO2)C=CC(C)(C)O4` [DEGUELIN], for which the concentration for half-maximal inhibition (IC50) in [1] came out at 0.11 µM. In the series listed under Danio rerio [2], the outcome was inactive. Besides, the values for the Activity result in the series listed under Danio rerio [3] and in the series filed under Danio rerio [4] were “Dose-dependent effect” and “Toxic”, respectively. Compound `CC1(C)C=Cc2c(ccc3c2O[C@@H]2COc4cc(O)c(O)cc4[C@@H]2C3=O)O1` displayed an IC50 in series [1] of 10.1 µM. Take `COc1cc2c(cc1OC)[C@@H]1[C@H](O)c3ccc4c(c3O[C@@H]1CO2)C=CC(C)(C)O4`: 0.01 µM corresponded to half-maximal inhibition in series [1] (IC50). Further, the result in the series listed under Danio rerio [5] was inactive. In addition, the inhibition entry in [6] was “Active”. Consider `CCCO[C@@H]1c2ccc3c(c2O[C@@H]2COc4cc(OC)c(OC)cc4[C@H]12)C=CC(C)(C)O3`, for which, in series [1], 10.5 µM corresponded to half-maximal inhibition (IC50).

In [1], `COc1ccc(C2(C(=O)c3ccc4c(c3OC)C=CC(C)(C)O4)CC2)cc1OC` gave a concentration for half-maximal inhibition (IC50) of 102 µM. The compound `CCO[C@@H]1c2ccc3c(c2O[C@@H]2COc4cc(OC)c(OC)cc4[C@H]12)C=CC(C)(C)O3` showed an IC50 in [1] of 9.8 µM. The same measure, in the same setting: the figure for `COc1cc2c(cc1OC)C1=Cc3ccc4c(c3O[C@@H]1CO2)C=CC(C)(C)O4` is over 500 µM; for `COc1ccc(C(C)(C)C(=O)c2ccc3c(c2OC)C=CC(C)(C)O3)cc1OC` it is 3.2 µM.

In the case of `COc1cc2c(cc1OC)[C@@H]1C(=O)c3ccc(O)c(CC=C(C)C)c3O[C@@H]1CO2` [ROTENONIC ACID], the half-maximal inhibitory concentration (IC50) in series [1] came out at 9.8 µM. For the compound `COc1cc2c(cc1OC)[C@@H]1C(=O)c3ccc(OCc4ccccc4)c(CC=C(C)C)c3O[C@@H]1CO2`, the IC50 in series [1] is over 500 µM. The same measure, in the same setting: then `COc1cc2c(cc1OC)[C@@H]1/C(=N/O)c3ccc4c(c3O[C@@H]1CO2)C=CC(C)(C)O4`, with 0.3 µM. For the compound `COc1cc2c(cc1OC)C(C(=O)c1ccc3c(c1)C=CC(C)(C)O3)CCO2` (racemic), in series [1], inhibition was half-maximal at 3.8 µM (IC50). Same read-out and setting: the figure for `COc1cc2c(cc1O)OC[C@H]1Oc3c(ccc4c3C=CC(C)(C)O4)C(=O)[C@@H]21` is 0.87 µM.

For `COc1ccc(CC(=O)c2ccc3c(c2OC)C=CC(C)(C)O3)cc1OC`, the inhibition result in [7] is “inactive”. Besides, the Activity result in the series filed under Danio rerio [8] was “Non-toxic”; in the series listed under Danio rerio [9] it was “Toxic”; in the series listed under Danio rerio [10], “Non-toxic”; in the series listed under Danio rerio [11], “Non-toxic”; in the series filed under Danio rerio [13], “Dose-dependent effect”; in the series filed under Danio rerio [14], “Dose-dependent effect”. The same compound gave an IC50 in series [1] of 0.14 µM. Also, the inhibition entry in series [12] and in [6] was “Active” each time. The compound `COc1cc2c(cc1O)[C@@H]1C(=O)c3ccc4c(c3O[C@@H]1CO2)C=CC(C)(C)O4` yielded an IC50 in series [1] of 0.97 µM. The same measure, in the same setting: the figure for `COc1cc2c(cc1OC)[C@@H]1[C@H](OC)c3ccc4c(c3O[C@@H]1CO2)C=CC(C)(C)O4` is 4.1 µM.

In the case of `COc1cc2c(cc1OC)[C@@H]1C(=O)c3ccc4c(c3O[C@@H]1CO2)C(O)C(O)C(C)(C)O4` (some centres undefined), in [1], the IC50 was over 500 µM.

Regarding `COc1ccc([C@H](C)C(=O)c2ccc3c(c2OC)C=CC(C)(C)O3)cc1OC`, in series [7], the inhibition entry was “inactive”. Moreover, the Activity entry is “Non-toxic” in the series filed under Danio rerio [8]; “Toxic” in the series listed under Danio rerio [9]; “Non-toxic” in the series filed under Danio rerio [10]; “Non-toxic” in the series filed under Danio rerio [11]; “Dose-dependent effect” in the series listed under Danio rerio [13]. Also, the result in the series filed under Danio rerio [15] was Active. In series [1], this compound returned a half-inhibitory concentration (IC50) of 0.49 µM. Moreover, the inhibition result in series [12] and in [6] was “Active” each time. For the compound `COc1ccc(CC(=O)c2ccc3c(c2)C=CC(C)(C)O3)cc1OC`, in [1], the midpoint of inhibition, the IC50, lay at 1 µM.

`COc1cc2c(cc1OC)[C@@H]1[C@H](OC(N)=O)c3ccc4c(c3O[C@@H]1CO2)C=CC(C)(C)O4` gave an IC50 in [1] of 0.11 µM. In addition, in the series filed under Danio rerio [5], the result was inactive. In addition, the inhibition entry in series [6] was “Active”. `COc1cc2c(cc1OC)[C@@H]1/C(=N/OCc3ccccc3)c3ccc4c(c3O[C@@H]1CO2)C=CC(C)(C)O4` showed a half-maximal inhibitory concentration (IC50) in [1] of over 500 µM. The same measure, in the same setting: then `COc1cc2c(cc1OC)[C@@H]1C(=O)c3ccc(OC(C)=O)c(CC=C(C)C)c3O[C@@H]1CO2`, with over 500 µM; and `CO/N=C1\c2ccc3c(c2O[C@@H]2COc4cc(OC)c(OC)cc4[C@H]12)C=CC(C)(C)O3`, with 4.3 µM. Take `COc1cc2c(cc1OC)[C@@H]1[C@H](OC(C)=O)c3ccc4c(c3O[C@@H]1CO2)C=CC(C)(C)O4`: the midpoint of inhibition in [1], the IC50, lay at 0.68 µM. `C=CCOc1ccc2c(c1CC=C(C)C)O[C@@H]1COc3cc(OC)c(OC)cc3[C@@H]1C2=O` had a half-maximal inhibitory concentration (IC50) in [1] of over 500 µM. The same measure, in the same setting: the figure for `COc1cc2c(cc1OC)[C@@H]1[C@H](OCc3ccccc3)c3ccc4c(c3O[C@@H]1CO2)C=CC(C)(C)O4` is over 500 µM.

As for `COc1cc2c(cc1OC)[C@@H]1C(=O)c3ccc4c(c3O[C@@H]1CO2)CCC(C)(C)O4`, the IC50 in series [1] worked out at 0.14 µM. Turning to `COc1ccc([C@@H](C)C(=O)c2ccc3c(c2OC)C=CC(C)(C)O3)cc1OC`, the Activity entry is “Non-toxic” in the series filed under Danio rerio [8]; “Toxic” in the series filed under Danio rerio [9]; “Non-toxic” in the series filed under Danio rerio [10]; “Non-toxic” in the series listed under Danio rerio [11]; “Dose-dependent effect” in the series filed under Danio rerio [13]. The same compound came in with a 50% inhibitory concentration (IC50) in series [1] of 1.3 µM. Moreover, in series [6], the inhibition result is “Active”.
